Active and inactive are the calls of the source. The rule behind the calls is not given here.

For assay [1], the target named is T1, 17-beta-hydroxysteroid dehydrogenase type 3 (Homo sapiens, UniProt P37058).
T1 sequence (P37058 whole entry): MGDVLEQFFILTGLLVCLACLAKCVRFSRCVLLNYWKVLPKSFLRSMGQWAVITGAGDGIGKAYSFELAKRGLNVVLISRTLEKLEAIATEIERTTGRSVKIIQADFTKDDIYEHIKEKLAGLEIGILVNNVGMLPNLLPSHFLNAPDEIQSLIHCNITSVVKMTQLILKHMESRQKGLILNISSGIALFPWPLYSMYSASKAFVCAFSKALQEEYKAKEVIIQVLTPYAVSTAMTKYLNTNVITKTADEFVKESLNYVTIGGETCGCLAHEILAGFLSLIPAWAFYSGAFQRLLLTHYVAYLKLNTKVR
Description: Inhibition of 17Beta-HSD3 expressed in intact HEK293 cells assessed as transformation of [14C]-4-androstene-3,17-dione into [14C]-testosterone in presence of NADPH after 1 hr incubation. The class given is cell-based. In outline:
(§1)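 HEK-293 cells were grown in MEM with 10% FBS at 37 °C under 5% CO2, seeded at 200,000 cells/well, and transfected with 2 µg/well of a 17β-HSD3 expression plasmid. Intact cells then got 50 nM [4-14C]-4-androstene-3,17-dione plus inhibitor in ethanol (0.5% v/v) for 1 h. Radiolabelled steroids were extracted from the medium and quantified. Triplicate; % transformation was used to derive IC50.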

The target of assay [2] is T2, Androgen receptor (Mus musculus) (UniProt P19091).
T2 sequence (whole entry): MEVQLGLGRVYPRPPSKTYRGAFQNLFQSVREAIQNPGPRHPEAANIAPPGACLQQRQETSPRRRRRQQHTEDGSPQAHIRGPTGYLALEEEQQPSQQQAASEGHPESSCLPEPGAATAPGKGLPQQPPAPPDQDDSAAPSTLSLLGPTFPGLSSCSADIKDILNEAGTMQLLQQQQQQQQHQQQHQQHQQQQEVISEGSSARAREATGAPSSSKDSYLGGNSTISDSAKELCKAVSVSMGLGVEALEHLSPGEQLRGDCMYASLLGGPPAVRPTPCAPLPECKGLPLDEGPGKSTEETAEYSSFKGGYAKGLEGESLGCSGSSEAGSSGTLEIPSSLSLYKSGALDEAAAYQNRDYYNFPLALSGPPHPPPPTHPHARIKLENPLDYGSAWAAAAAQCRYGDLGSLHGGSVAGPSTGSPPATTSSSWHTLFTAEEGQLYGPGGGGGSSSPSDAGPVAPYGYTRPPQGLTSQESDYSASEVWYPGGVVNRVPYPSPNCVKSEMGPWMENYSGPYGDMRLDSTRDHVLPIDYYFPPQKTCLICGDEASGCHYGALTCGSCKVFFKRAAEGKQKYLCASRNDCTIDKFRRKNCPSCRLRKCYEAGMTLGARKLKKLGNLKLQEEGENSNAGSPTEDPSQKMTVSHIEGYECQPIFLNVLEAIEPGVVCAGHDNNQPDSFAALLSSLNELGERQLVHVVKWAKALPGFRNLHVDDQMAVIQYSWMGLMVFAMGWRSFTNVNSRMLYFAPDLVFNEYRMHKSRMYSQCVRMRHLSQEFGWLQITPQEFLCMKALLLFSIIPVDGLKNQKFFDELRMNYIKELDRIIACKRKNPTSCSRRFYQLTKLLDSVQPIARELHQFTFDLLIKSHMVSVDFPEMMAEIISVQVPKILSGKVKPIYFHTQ
In words: Activation of androgen receptor in androgen-sensitive (AR+) mouse Shionogi cells assessed as stimulation of cell proliferation after 10 days relative to control. The essentials: (§2)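 Androgen-sensitive (AR+) Shionogi cells. Inhibitors and reference compounds were each tested at 0.1 and 1.0 µM. Androgenicity is reported as % cell proliferation versus control, with basal proliferation set to 100%. DHT (0.1 µM) served as androgen reference and hydroxyflutamide as antiandrogen. Data are mean ± SEM of one experiment in triplicate.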

The target of assay [3] is T2, Androgen receptor (Mus musculus). Description: Activation of androgen receptor in androgen-sensitive (AR+) mouse Shionogi cells assessed as stimulation of cell proliferation after 10 days at 1 uM relative to control. The essentials:
as §2

Assay [4] concerns the target T3, 17-beta-hydroxysteroid dehydrogenase type 3 (Homo sapiens) (UniProt P37058).
T3 sequence (whole entry): T1 sequence (P37058 whole entry)
Description: Inhibition of 17Beta-HSD3 expressed in homogenized HEK293 cells assessed as transformation of [14C]-4-androstene-3,17-dione into [14C]-testosterone in presence of NADPH at 0.01 uM. It is filed as cell-based. In outline:
(§3)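 HEK-293 cells overexpressing 17β-HSD3 were briefly homogenized. The enzyme assay measured conversion of 50 nM [4-14C]-4-androstene-3,17-dione to [14C]-testosterone with NADPH in excess (5 mM). Inhibitor was dissolved in ethanol, and the ethanol-only control was used to derive % inhibition at each concentration. Error 10%.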

Assay [5] addresses T3, 17-beta-hydroxysteroid dehydrogenase type 3 (Homo sapiens). Description: Inhibition of 17Beta-HSD3 expressed in intact HEK293 cells assessed as transformation of [14C]-4-androstene-3,17-dione into [14C]-testosterone in presence of NADPH at 1 uM after 1 hr incubation. It is filed as cell-based. The essentials:
as §1

Assay [6] shares this target. Description: Inhibition of 17Beta-HSD3 expressed in homogenized HEK293 cells assessed as transformation of [14C]-4-androstene-3,17-dione into [14C]-testosterone in presence of NADPH at 0.1 uM. The class given is cell-based. The essentials:
as §3

Assay [7] shares this target. In words: Inhibition of 17Beta-HSD3 expressed in intact HEK293 cells assessed as transformation of [14C]-4-androstene-3,17-dione into [14C]-testosterone in presence of NADPH at 0.1 uM after 1 hr incubation. It is filed as cell-based. The essentials: as §1
For assay [8] the target is unchanged. Description: Inhibition of 17Beta-HSD3 expressed in homogenized HEK293 cells assessed as transformation of [14C]-4-androstene-3,17-dione into [14C]-testosterone in presence of NADPH at 1 uM. The class given is cell-based. The essentials: as §3

For `C[C@]12CC[C@@]3(C[C@@H]1CC[C@@H]1[C@@H]2CC[C@]2(C)C(=O)CC[C@@H]12)CN(CCC(CN1CCOCC1)OC(=O)C1CCCCC1)C(=O)O3` (stereo not given in full), the IC50 (usually the concentration needed to halve the response being measured) in assay [1] came to 51 nM. For the same compound, the result in assay [2] was inactive.

Consider `C[C@]12CC[C@](O)(Cc3ccccc3)C[C@@H]1CC[C@@H]1[C@@H]2CC[C@]2(C)C(=O)CC[C@@H]12`, for which the Activity in assay [3] stood at 396%.

For `C[C@]12CC[C@](O)(CN3CCN(Cc4ccccc4)CC3)C[C@@H]1CC[C@@H]1[C@@H]2CC[C@]2(C)C(=O)CC[C@@H]12`, the inhibition (in general, the percentage by which the read-out fell short of the control) in assay [4] was 35%; in assay [5], 80%; in assay [6] it was 72%; in assay [7], 37%; in assay [8], 90%.

Take `CN(Cc1ccccc1)C[C@@]1(O)CC[C@@]2(C)[C@@H](CC[C@@H]3[C@@H]2CC[C@]2(C)C(=O)CC[C@@H]32)C1`: the inhibition in assay [4] is 28%; in assay [5], 92%; in assay [6], 79%; in assay [7] it was 48%; in assay [8], 89%.

As for `C[C@]12CC[C@@]3(C[C@@H]1CC[C@@H]1[C@@H]2CC[C@]2(C)C(=O)CC[C@@H]12)CN(Cc1ccccc1)C(=O)O3`, the inhibition in assay [4] amounted to 21%; in assay [6] it was 86%; in assay [7] it was 44%; in assay [8] it was 93%. For the same compound, in assay [3], the outcome was inactive.

On to `C[C@@H]1CN(S(=O)(=O)c2ccccc2C(F)(F)F)[C@@H](C)CN1C[C@@]1(O)CC[C@@]2(C)[C@@H](CC[C@@H]3[C@@H]2CC[C@]2(C)C(=O)CC[C@@H]32)C1`, for which the inhibition was found to be 55% in assay [4], 92% in assay [6] and 84% in assay [7]. In addition, the concentration for half-maximal inhibition (IC50) in assay [1] was found to be 6 nM. Further, in assay [3], the outcome was inactive.

Turning to `CCN(Cc1ccccc1)C[C@@]1(O)CC[C@@]2(C)[C@@H](CC[C@@H]3[C@@H]2CC[C@]2(C)C(=O)CC[C@@H]32)C1`, the inhibition in assay [4] is 42%; in assay [5] it was 94%; in assay [6] it was 85%; in assay [7] it was 86%; in assay [8] it was 90%. In addition, the Activity in assay [3] came to 314%.

Take `CC(C)(O)C(=O)Nc1ccc([N+](=O)[O-])c(C(F)(F)F)c1`: the result in assay [2] was inactive.

Source of the values: ChEMBL document CHEMBL1811881, “Development of 3-substituted-androsterone derivatives as potent inhibitors of 17β-hydroxysteroid dehydrogenase type 3” (Bioorg Med Chem, 2011).
